Data from ChEMBL document CHEMBL1149811, “Synthesis of novel 4,6-disubstituted quinazoline derivatives, their anti-inflammatory and anti-cancer activity (cytotoxic) against U937 leukemia cell lines” (Eur J Med Chem, 2008).
In brackets after ≈: the same amount, converted by molar mass.

Legend:
U-937 = test: Cytotoxicity against human U937 cells after 2 days by MTT assay; type: functional, cell-based; conditions: U-937, 48 h
Method in brief: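 U937 human histocytic lymphoma cells grown in RPMI-1640 with 10% FBS at 37 °C under CO2. Seeded at 2 × 10^4 cells/well and compounds added after 24 h. Viability read after two days by MTT (4 h at 37 °C, formazan dissolved in DMSO, absorbance 570 nm). Percent inhibition versus untreated control; IC50 (50% cell-number decrease) by linear regression; mean ± SE of four observations.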

Rattus norvegicus [1] = test: Antiinflammatory activity in Wistar rat assessed as inhibition of carrageenan-induced paw edema at 100 mg/kg, po; type: functional
Method in brief: (§1)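 Male Wistar rats, fasted overnight, three per group. Given orally as 1% gum acacia suspension (test 100 mg/kg, indomethacin 10 mg/kg; controls vehicle). One hour later, 0.1 ml of 1% carrageenan injected sub-plantar into left hind paw. Paw volume measured by digital plethysmometer before carrageenan and at 3 h. Percent inhibition per rat versus mean control paw volume, reported as mean ± SE.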

Rattus norvegicus [2] = test: Antiinflammatory activity in Wistar rat assessed as inhibition of carrageenan-induced paw edema at 10 mg/kg, po; type: functional; method in brief: as §1

SMILES	IC50 (U-937) [µg/mL]	inhibition in vivo at 100 mg/kg (Rattus norvegicus [1]) [%]	inhibition in vivo at 10 mg/kg (Rattus norvegicus [2]) [%]
O=C(O)[C@H](Cc1c[nH]c2ccccc12)Nc1nc(-c2ccccc2)nc2ccc(I)cc12	46.1 (≈ 86.3 µM)	0	
O=C(O)[C@H](Cc1c[nH]c2ccccc12)Nc1nc(-c2ccccc2)nc2ccccc12	74.8 (≈ 183 µM)	1.8	
O=C(O)CNc1nc(-c2ccccc2)nc2ccccc12		0	
O=C(O)CNc1nc(-c2ccccc2)nc2ccc(Br)cc12		0	
O=C(O)CNc1nc(-c2ccccc2)nc2ccc(I)cc12		0	
C[C@H](Nc1nc(-c2ccccc2)nc2ccc(I)cc12)C(=O)O		6.5	
O=C(O)[C@H](Cc1ccccc1)Nc1nc(-c2ccccc2)nc2ccc(Br)cc12	50.4 (≈ 112 µM)	0	
CC[C@H](C)[C@H](Nc1nc(-c2ccccc2)nc2ccccc12)C(=O)O	121 (≈ 360 µM)	4.1	
CC[C@H](C)[C@H](Nc1nc(-c2ccccc2)nc2ccc(Br)cc12)C(=O)O	32 (≈ 77.3 µM)	0	
CC[C@H](C)[C@H](Nc1nc(-c2ccccc2)nc2ccc(I)cc12)C(=O)O	52.4 (≈ 114 µM)	0	
O=C(O)[C@H](Cc1ccccc1)Nc1nc(-c2ccccc2)nc2ccccc12		0	
O=C(O)[C@H](Cc1c[nH]c2ccccc12)Nc1nc(-c2ccccc2)nc2ccc(Br)cc12	37.9 (≈ 77.8 µM)	0	
C[C@H](Nc1nc(-c2ccccc2)nc2ccccc12)C(=O)O		9.3	
C[C@H](Nc1nc(-c2ccccc2)nc2ccc(Br)cc12)C(=O)O	104 (≈ 280 µM)	0	
O=C(O)[C@H](Cc1ccccc1)Nc1nc(-c2ccccc2)nc2ccc(I)cc12	16.1 (≈ 32.5 µM)	3.7	
COc1cc([C@@H]2c3cc4c(cc3[C@@H](O[C@@H]3O[C@@H]5CO[C@@H](C)O[C@H]5[C@H](O)[C@H]3O)[C@H]3COC(=O)[C@H]23)OCO4)cc(OC)c1O [ETOPOSIDE]	10.6 (≈ 17.9 µM)		
COc1ccc2c(c1)c(CC(=O)O)c(C)n2C(=O)c1ccc(Cl)cc1 [INDOMETHACIN]			48
